These results are taken from ChEMBL document CHEMBL2440107, “Quinazolino linked 4β-amidopodophyllotoxin conjugates regulate angiogenic pathway and control breast cancer cell proliferation” (Bioorg Med Chem, 2013).

The subject of data set [1] is MCF7. Nature of the data set: Disruption of mitochondrial membrane potential in human MCF7 cells at 4 uM after 24 hrs by JC-1 dye-based fluorescence assay. The data set is classed as functional, cell-based. In a few lines: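 MCF-7 cells exposed 24 h at 4 µM, etoposide as reference, then stained with 2.5 µM JC-1 for 20 min at room temperature. Fluorescence imaging: red J-aggregates indicate intact potential, green monomers indicate loss, read as red-to-green shift.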

In data set [2] the test system is MCF7. Put plainly: Antiangiogenic activity in human MCF7 cells assessed as downregulation of STAT3 protein expression at 4 uM after 24 hrs by Western blotting analysis. Format: functional, cell-based.
Data set [3] relates to MCF7. Nature of the data set: Antimitotic activity in human MCF7 cells assessed as upregulation of p53 protein expression at 4 uM after 24 hrs by Western blotting analysis. Format: functional, cell-based.
The test system of data set [4] is MCF7. Put plainly: Antimitotic activity in human MCF7 cells assessed as upregulation of cyclin B1 protein expression at 4 uM after 24 hrs by Western blotting analysis. The data set is classed as functional, cell-based.
The subject of data set [5] is MCF7. Put plainly: Antimitotic activity in human MCF7 cells assessed as downregulation of Cdk1 protein expression at 4 uM after 24 hrs by Western blotting analysis. Format: functional, cell-based.
Data set [6] has as its system MCF7. Put plainly: Antiangiogenic activity in human MCF7 cells assessed as downregulation of phosphorylated ERK1/2 protein expression at 4 uM after 24 hrs by Western blotting analysis. The data set is classed as functional, cell-based.
Data set [7] deals with MCF7. Nature of the data set: Cell cycle arrest in human MCF7 cells assessed as accumulation at G1 phase at 4 uM after 24 hrs by propidium iodide staining-based flow cytometric analysis (reference value: 77%). Format: functional.
The test system of data set [8] is MCF7. Put plainly: Antiangiogenic activity in human MCF7 cells assessed as downregulation of VEGF-A protein expression at 4 uM after 24 hrs by Western blotting analysis. Format: functional, cell-based.
Data set [9] concerns MCF7. Put plainly: Antiangiogenic activity in human MCF7 cells assessed as effect on AKT1 protein expression at 4 uM after 24 hrs by Western blotting analysis. Format: functional, cell-based.
Data set [10] relates to HUVEC. Put plainly: Cytotoxicity against HUVEC assessed as cell viability at 1 uM after 6 hrs by MTT assay. Format: cell-based. Conditions: human. In a few lines: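 HUVEC at 10,000 cells/well exposed for 6 h across 0.5–32 µM; percent viability plotted, etoposide as standard. Triplicates, Student t-test.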
Data set [11] deals with MCF7. Put plainly: Cell cycle arrest in human MCF7 cells assessed as accumulation at G0 phase at 4 uM after 24 hrs by propidium iodide staining-based flow cytometric analysis (reference value: 3%). Format: functional.
Data set [12] has as its system MCF7. Put plainly: Induction of apoptosis in human MCF7 cells assessed as upregulation of caspase-9 protein expression at 4 uM after 24 hrs by Western blotting analysis. Format: functional, cell-based.
Data set [13] concerns MCF7. Put plainly: Induction of apoptosis in human MCF7 cells assessed as upregulation of cytochrome-c protein expression in cytosol at 4 uM after 24 hrs by Western blotting analysis. The data set is classed as functional, cell-based.
The test system of data set [14] is PANC-1. Put plainly: Cytotoxicity against human PANC1 cells assessed as cell viability at 0.5 to 32 uM after 24 hrs by MTT assay. The data set is classed as functional, cell-based. In a few lines:
(§1)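 Cells seeded at 10,000/well, incubated overnight, then exposed 24 h to 0.5–32 µM, etoposide as standard. MTT added, 2 h at 37 °C; formazan solubilised in extraction buffer, OD read at 570 nm; percent viability determined. Triplicates, Student t-test.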

The subject of data set [15] is MCF7. Nature of the data set: Antiangiogenic activity in human MCF7 cells assessed as downregulation of AKT phosphorylation at Ser473 at 4 uM after 24 hrs by Western blotting analysis. The data set is classed as functional, cell-based.
In data set [16] the test system is HUVEC. Nature of the data set: Antiangiogenic activity in HUVEC assessed as inhibition of VEGF-A-induced tube formation at 1 uM after 6 hrs by inverted microscopic analysis. The data set is classed as functional, cell-based. The settings on record: Homo sapiens. In a few lines: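 HUVEC (ECM medium, 5% FBS, 1% ECGS) seeded at 5×10^3 cells/well on EC matrix solidified at 37 °C, grown 12 h in endothelial growth media, then treated at 1 µM final for about 6 h. Tube formation examined by inverted microscopy. Etoposide as reference.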

The test system of data set [17] is MCF7. Nature of the data set: Antiangiogenic activity in human MCF7 cells assessed as downregulation of ERK1/2 protein expression at 4 uM after 24 hrs by Western blotting analysis. The data set is classed as functional, cell-based.
Data set [18] concerns MCF7. Put plainly: Cell cycle arrest in human MCF7 cells assessed as accumulation at S phase at 4 uM after 24 hrs by propidium iodide staining-based flow cytometric analysis (reference value: 5%). Format: functional.
Data set [19] has as its system MCF7. Nature of the data set: Antiinvasive activity in human MCF7 cells assessed as downregulation of alphaVbeta3 integrin protein expression at 4 uM after 24 hrs by Western blot analysis. The data set is classed as functional, cell-based.
In data set [20] the test system is MCF7. Put plainly: Cell cycle arrest in human MCF7 cells assessed as accumulation at G2/M phase at 4 uM after 24 hrs by propidium iodide staining-based flow cytometric analysis (reference value: 15%). Format: functional.
In data set [21] the test system is MCF7. Put plainly: Cytotoxicity against human MCF7 cells assessed as cell viability at 0.5 to 32 uM after 24 hrs by MTT assay. Format: functional, cell-based. In a few lines: as §1
For data set [22], the system named is MDA-MB-231. Nature of the data set: Cytotoxicity against human MDA-MB-231 cells assessed as cell viability at 0.5 to 32 uM after 24 hrs by MTT assay. Format: functional, cell-based. In a few lines:
as §1

The subject of data set [23] is MCF7. Put plainly: Antiangiogenic activity in human MCF7 cells assessed as upregulation of STAT1 protein expression at 4 uM after 24 hrs by Western blotting analysis. Format: functional, cell-based.

The source made the active and inactive calls. No cut-off for these calls is given here.

`COc1cc([C@@H]2c3cc4c(cc3[C@@H](NC(=O)CCCCCOc3ccc5nc(C)n(-c6ccc(F)cc6)c(=O)c5c3)[C@H]3COC(=O)[C@H]23)OCO4)cc(OC)c1OC`: the result in data set [1], in [2], in data set [3], in [4], in data set [5] and in data set [6] was Active. The result in data set [8], in [12], in [13], in [14], in data set [15] and in [17] was Active. Moreover, the outcome in data set [19], in data set [21], in data set [22] and in [23] was Active. Also, the Activity in [7] was 37%; in data set [10], “Non-toxic”; in data set [11] it was 14%; in data set [18] it was 4%; in [20], 45%. Besides, the outcome in data set [9] was inactive. Also, the inhibition entry in data set [16] is “Active”.
